According to ChEMBL document CHEMBL5365542, “Difluoromethyl-1,3,4-oxadiazoles Are Selective, Mechanism-Based, and Essentially Irreversible Inhibitors of Histone Deacetylase 6” (J Med Chem, 2023):
Active and inactive are the calls of the source. The rule behind the calls is not given here.

What was measured:
[1] = tested on: T1, Histone deacetylase 6 (Danio rerio), F8W4B7 [Y745F]; assay: Irreversible inhibition of Danio rerio HDAC6 Y745F mutant catalytic domain 2 assessed as enzyme catalysed ring opening by measuring reduction in 2-(benzylamino)-N'-(2,2,2-trifluoroacetyl)pyrimidine-5-carbohydrazide formation at 100 uM incubated overnight by LC-MS analysis
T1 sequence (whole entry): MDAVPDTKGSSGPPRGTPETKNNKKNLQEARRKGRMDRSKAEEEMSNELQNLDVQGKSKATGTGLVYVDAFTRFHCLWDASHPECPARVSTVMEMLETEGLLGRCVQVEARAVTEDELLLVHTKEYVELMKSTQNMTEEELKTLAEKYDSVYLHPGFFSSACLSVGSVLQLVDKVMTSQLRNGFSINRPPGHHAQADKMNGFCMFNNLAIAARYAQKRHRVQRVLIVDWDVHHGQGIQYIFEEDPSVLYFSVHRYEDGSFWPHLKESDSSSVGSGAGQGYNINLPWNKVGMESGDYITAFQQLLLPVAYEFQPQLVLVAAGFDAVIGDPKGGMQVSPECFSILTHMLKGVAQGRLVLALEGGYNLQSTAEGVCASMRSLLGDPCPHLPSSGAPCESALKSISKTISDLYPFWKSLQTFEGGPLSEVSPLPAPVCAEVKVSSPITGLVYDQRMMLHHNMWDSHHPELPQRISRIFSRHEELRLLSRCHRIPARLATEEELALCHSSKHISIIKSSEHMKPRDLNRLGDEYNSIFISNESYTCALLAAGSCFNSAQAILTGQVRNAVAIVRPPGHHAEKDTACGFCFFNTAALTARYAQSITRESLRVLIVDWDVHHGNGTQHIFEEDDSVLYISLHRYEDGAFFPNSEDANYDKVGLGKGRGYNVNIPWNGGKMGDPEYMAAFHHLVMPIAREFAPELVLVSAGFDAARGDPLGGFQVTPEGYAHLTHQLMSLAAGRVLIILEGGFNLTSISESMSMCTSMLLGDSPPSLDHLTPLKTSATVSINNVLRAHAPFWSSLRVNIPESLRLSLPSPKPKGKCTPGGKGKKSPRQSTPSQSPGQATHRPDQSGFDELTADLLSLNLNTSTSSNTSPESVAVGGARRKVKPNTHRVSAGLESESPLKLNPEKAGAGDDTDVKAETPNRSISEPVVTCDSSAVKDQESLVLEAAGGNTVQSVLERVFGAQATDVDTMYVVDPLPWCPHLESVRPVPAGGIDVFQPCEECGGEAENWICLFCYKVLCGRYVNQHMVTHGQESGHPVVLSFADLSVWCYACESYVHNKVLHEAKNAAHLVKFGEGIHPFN
Procedure, shortened: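 Zebrafish HDAC6 CD2 mutants were made by site-directed mutagenesis and expressed in BL21(DE3). Enzyme at 50 μM was incubated overnight with 100 μM inhibitor in 50 mM HEPES pH 7.5, 100 mM KCl, 1 mM TCEP, 5% glycerol; an enzyme-free control was included. Protein was methanol-precipitated and filtered, and products were analysed by C18 UPLC-MS with a 2-min gradient.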

[2] = target: T2, Protein deacetylase HDAC6 (Homo sapiens, UniProt Q9UBN7); assay: Inhibition of N-terminal GST tagged human recombinant HDAC6 (1 to 1215 residues) expressed in Sf9 insect cells using Z-Lys(Ac)-AMC as fluorogenic substrate preincubated for 60 mins followed by substrate addition and measured after 90 mins by microplate reader analysis
T2 sequence (Q9UBN7 whole entry): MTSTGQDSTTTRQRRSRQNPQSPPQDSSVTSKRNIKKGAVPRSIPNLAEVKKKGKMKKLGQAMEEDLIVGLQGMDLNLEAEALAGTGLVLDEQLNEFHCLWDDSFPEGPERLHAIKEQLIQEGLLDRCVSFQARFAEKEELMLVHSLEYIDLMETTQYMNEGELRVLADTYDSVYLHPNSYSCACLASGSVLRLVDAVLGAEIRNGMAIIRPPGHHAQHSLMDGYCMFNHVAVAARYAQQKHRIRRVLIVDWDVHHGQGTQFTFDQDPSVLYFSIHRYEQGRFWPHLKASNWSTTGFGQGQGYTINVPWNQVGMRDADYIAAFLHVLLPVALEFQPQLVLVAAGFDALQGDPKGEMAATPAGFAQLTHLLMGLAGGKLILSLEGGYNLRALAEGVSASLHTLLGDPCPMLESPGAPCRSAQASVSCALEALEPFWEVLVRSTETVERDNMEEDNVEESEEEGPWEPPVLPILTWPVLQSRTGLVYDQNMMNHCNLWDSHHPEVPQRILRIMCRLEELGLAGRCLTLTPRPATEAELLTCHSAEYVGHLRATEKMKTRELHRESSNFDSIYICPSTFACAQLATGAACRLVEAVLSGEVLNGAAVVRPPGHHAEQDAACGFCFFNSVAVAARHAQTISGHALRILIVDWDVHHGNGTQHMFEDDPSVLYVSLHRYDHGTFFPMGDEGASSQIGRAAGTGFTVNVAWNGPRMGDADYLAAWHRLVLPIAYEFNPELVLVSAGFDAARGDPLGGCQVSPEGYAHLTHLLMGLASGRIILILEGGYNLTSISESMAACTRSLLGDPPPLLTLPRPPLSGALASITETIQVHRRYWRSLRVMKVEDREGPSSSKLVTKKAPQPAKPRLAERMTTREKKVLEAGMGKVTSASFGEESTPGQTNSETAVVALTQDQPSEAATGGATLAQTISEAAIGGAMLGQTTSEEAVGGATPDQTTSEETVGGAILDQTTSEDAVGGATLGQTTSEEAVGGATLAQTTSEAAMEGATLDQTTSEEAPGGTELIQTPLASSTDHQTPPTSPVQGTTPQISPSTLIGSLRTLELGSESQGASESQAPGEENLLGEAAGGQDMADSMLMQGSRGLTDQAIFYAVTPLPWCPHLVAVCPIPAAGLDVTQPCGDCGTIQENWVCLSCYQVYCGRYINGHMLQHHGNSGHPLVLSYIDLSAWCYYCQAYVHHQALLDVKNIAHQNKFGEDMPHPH

[3] = target: T2, Protein deacetylase HDAC6; assay: Inhibition of N-terminal GST tagged human recombinant HDAC6 (1 to 1215 residues) expressed in Sf9 insect cells using Z-Lys(Ac)-AMC as fluorogenic substrate preincubated for 5 mins followed by substrate addition and measured after 90 mins by microplate reader analysis
[4] = target: T2, Protein deacetylase HDAC6; assay: Inhibition of N-terminal GST tagged human recombinant HDAC6 (1 to 1215 residues) expressed in Sf9 insect cells using Z-Lys(Ac)-AMC as fluorogenic substrate preincubated for 2 hrs followed by substrate addition and measured after 90 mins by microplate reader analysis

Compound | inhibition [1] | IC50 [2] [µM] | IC50 [3] [µM] | IC50 [4] [µM]
FC(F)c1nnc(-c2cnc(NCc3ccccc3)nc2)o1 | inactive | 0.193 | 0.347 | 0.129
FC(F)(F)c1nnc(-c2cnc(NCc3ccccc3)nc2)o1 | inactive | 0.531 | 0.84 | 0.601
